High-throughput results (PubChem BioAssay)
A selection: hits, their analogues and other compounds. The true share with any hit is near 1.9%.
Runt-CBFb FRET: inhibitors of human RUNX1 Runt domain binding to CBFb. Cerulean-Runt/Venus-CBFb FRET ratio 530/480, 1 h. inhibition, % at 20 µM. hit rate 0.46% among 220,000. AID 1496;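 active means inhibition over about 50% at 20 µM in the single-dose screen, limit read from the data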
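Measured by: fluorescence energy transfer, 422 nm excitation, 530/480 nm emission; Assay system: Cerulean-Runt domain; Medium: Tris pH 7.5 buffer with BSA; Measure: loss of energy transfer signal; Controls: 5 µM unlabeled CBFb as full-inhibition high control; Incubation: protein complex preformed 1 h, compound exposure 1 h, room temperature, dark.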
Runt-SMMHC FRET: Runt domain-CBFb-SMMHC interaction inhibition. hit rate 0.74% among 220,000. AID 1434. Cerulean-Runt/Venus-CBFb-SMMHC FRET ratio 530/480, 1 h. Q01196+Q13951. inhibition, % at 20 µM;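 active means mean inhibition across duplicate retests at 20 µM reaching about 50%, limit read from the data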;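 further: inhibitors lower the FRET ratio by blocking Runt binding to CBFb-SMMHC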
RanGTP-Imp inh: inhibitors of RanGTP-importin-beta interaction, primary screen, biochemical, FRET, CFP-Ran, YFP-importin-beta, homogeneous. cell-free CFP-Ran/YFP-importin-beta FRET ratio. inhibition, % (test concentration not listed). hit rate 1.1% among 300,000. AID 2216;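 active means more than half of the replicate wells show a fall in the fluorescence ratio signal beyond about 16%, limit read from the data, passing the limit was not always enough; inconclusive means exactly half of the replicate wells pass the set limit; inactive means fewer than half of replicates pass the limit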
Hck Nef HTS: human Hck-Nef kinase inhibition; inhibition, % at 20 µM; AID 463187; hit rate 0.68% among 220,000; P08631; Recombinant Hck-YEEI plus Nef, Z-Lyte FRET kinase assay;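 active means Hck-Nef kinase inhibition above about 50%, limit read from the data; inactive means inhibition below that limit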
Target sequence (P08631 whole entry, looked up): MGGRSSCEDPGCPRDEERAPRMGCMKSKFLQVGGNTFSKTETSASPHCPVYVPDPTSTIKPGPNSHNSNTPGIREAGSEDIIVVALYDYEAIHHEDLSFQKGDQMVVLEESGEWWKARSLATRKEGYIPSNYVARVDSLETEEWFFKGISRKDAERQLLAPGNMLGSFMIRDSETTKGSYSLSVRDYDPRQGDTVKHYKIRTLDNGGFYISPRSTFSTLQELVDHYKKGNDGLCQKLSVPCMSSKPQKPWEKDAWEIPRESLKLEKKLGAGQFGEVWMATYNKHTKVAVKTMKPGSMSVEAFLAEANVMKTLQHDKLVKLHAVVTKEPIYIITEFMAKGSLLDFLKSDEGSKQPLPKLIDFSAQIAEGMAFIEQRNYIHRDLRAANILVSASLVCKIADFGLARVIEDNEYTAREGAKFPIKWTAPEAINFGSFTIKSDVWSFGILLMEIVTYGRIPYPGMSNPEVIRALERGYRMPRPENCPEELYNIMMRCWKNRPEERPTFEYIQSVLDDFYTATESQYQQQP
YIC counter: counter-screen: alters YIC FRET probe signal; hit rate 40% among 1,000; AID 435026; Purified YIC probe, intramolecular FRET ratio YFP/CFP; IC50, µM; shares compounds with RanGTP-Imp inh;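 active means fitted half-maximal inhibitory concentration no more than tenfold above the top dose tested; inconclusive means flat fit with 30 to 70% activity, or poor fit; inactive means half-maximal concentration beyond tenfold above the top dose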
Large screens that a line does not name were inactive (follow-up assays come after a bar, where shown).

Cc1sc2c(c1C)C(=O)NC(c1ccccc1F)N2 (stereo unspecified)	RanGTP-Imp inh 24.3 | YIC counter inactive
Cc1ccc(-n2c(N)c(C(=O)Nc3c(C)n(C)n(-c4ccccc4)c3=O)c3nc4ccccc4nc32)cc1	none
COc1ccc(C(=O)Oc2c(CN3CCOCC3)cc(Cl)c3cccnc23)cc1	RanGTP-Imp inh 25.2 | YIC counter inactive
CCCCCC(=O)Nc1ccc(C2C(=O)c3ccccc3C2=O)cc1	none (no result: Runt-CBFb FRET, Runt-SMMHC FRET, Hck Nef HTS)
COC(=O)C1=C(C)N=C2SC(C#N)=C(N)N2C1c1cccc(OC)c1 (stereo unspecified)	RanGTP-Imp inh inconclusive
COc1ccc(C)cc1N(CC(=O)NCCSCc1cccc(Cl)c1)S(C)(=O)=O	none (no result: Runt-CBFb FRET, Runt-SMMHC FRET, Hck Nef HTS)
CNS(=O)(=O)c1cc(OC)c(OC)cc1CC(=O)OC	RanGTP-Imp inh 21 | YIC counter inactive
N#Cc1ccncc1Sc1ccc(Cl)cc1	none (no result: Runt-CBFb FRET, Runt-SMMHC FRET, Hck Nef HTS)
CCN1C(=O)C2(C(C#N)=C(N)Oc3n[nH]c(-c4ccc(Cl)cc4)c32)c2ccccc21 (stereo unspecified)	none
CN(Cc1ccccc1)C(=O)C1CCN(S(=O)(=O)c2ccc3nc4c(c(C(=O)O)c3c2)CCCC4)CC1	none (no result: Runt-CBFb FRET, Runt-SMMHC FRET, Hck Nef HTS)
O=C(CN1CC(=O)Oc2ccccc21)NCc1ccco1	RanGTP-Imp inh 19.0 | YIC counter inactive
Oc1ccc(Br)cc1-c1ccn[nH]1	none
COc1ccc(Cn2c(=O)[nH]c3cc(C(=O)N4CCN(c5ccccn5)CC4)ccc3c2=O)cc1	none
O=C(CN1C(=O)NC2(CCCC2)C1=O)Nc1nc2c(F)cc(F)cc2s1	RanGTP-Imp inh 20 (no result: Runt-CBFb FRET, Runt-SMMHC FRET, Hck Nef HTS) | YIC counter inactive
O=C(CN1C(=O)NC2(CCCc3ccccc32)C1=O)NCc1ccc(Cl)cc1Cl (stereo unspecified)	none (no result: Runt-CBFb FRET, Runt-SMMHC FRET, Hck Nef HTS)
N#C/C(=C\c1ccc(O)c(Br)c1)C(=O)NCc1ccccc1	Runt-CBFb FRET 103.9, Runt-SMMHC FRET 134.0, RanGTP-Imp inh 42.8 | YIC counter 20
Cc1noc(C)c1C(=O)Nc1sc2c(c1C(N)=O)CCC2	RanGTP-Imp inh 26 | YIC counter inactive
N#Cc1c(-c2ccccc2)cc(-c2ccccc2)[nH]c1=O	none (no result: Runt-CBFb FRET, Runt-SMMHC FRET, Hck Nef HTS)
Cc1ccc(NC(=O)C2CCN(S(=O)(=O)c3ccc(Cl)c(C(F)(F)F)c3)CC2)nc1	RanGTP-Imp inh 20 (no result: Runt-CBFb FRET, Runt-SMMHC FRET, Hck Nef HTS) | YIC counter inactive
Cn1c(SCc2cccc([N+](=O)[O-])c2)nc2c(c1=O)SCC2	RanGTP-Imp inh 16 | YIC counter inactive
O=[N+]([O-])c1ccc(N/N=C/c2cccc(O)c2O)c(S(=O)(=O)N2CCOCC2)c1	none
COc1cc(/C=C(\C#N)C(=O)c2c[nH]c3ccccc23)cc(OC)c1O	none
CCOc1ccc(/C=C2\SC(=S)N(C(C(=O)O)c3ccccc3)C2=O)cc1OC (stereo unspecified)	none
COc1cccc(C(=O)N2CCN(Cc3ccccn3)CC2)c1	none (no result: Runt-CBFb FRET, Runt-SMMHC FRET, Hck Nef HTS)
COc1cc(C(=O)Oc2c(CN3CCOCC3)cc(Cl)c3cccnc23)cc(OC)c1OC	RanGTP-Imp inh 16.1 | YIC counter inactive
OCCC1CN(Cc2cccn2-c2cccnc2)CCN1Cc1ccc(F)cc1 (stereo unspecified)	RanGTP-Imp inh 26.9 | YIC counter inactive
COc1cc(C(=O)OCC(=O)N2CCN(C(C)=O)CC2)ccc1OCC(C)C	none (no result: Runt-CBFb FRET, Runt-SMMHC FRET, Hck Nef HTS)
Cn1nnnc1SCC(=O)Nc1nn(-c2ccccc2)nc1C(N)=O	RanGTP-Imp inh 17.5 | YIC counter inactive
Cc1c(CC(=O)O)c(=O)oc2c(C)c3occ(-c4ccc(Br)cc4)c3cc12	RanGTP-Imp inh 28.4 (no result: Runt-CBFb FRET, Runt-SMMHC FRET, Hck Nef HTS) | YIC counter inactive
Cc1nc2[nH]c(=O)c3c(n2n1)NC1=C(C(=O)CC(C)(C)C1)C3c1ccccc1 (stereo unspecified)	Runt-CBFb FRET 78, Runt-SMMHC FRET 136, RanGTP-Imp inh 49 | YIC counter 4.3
Cc1sc2ncnc(NCc3cccnc3)c2c1C	RanGTP-Imp inh 37 | YIC counter inactive
CCOC(=O)C1CCN(c2cc(=O)n(C3CCCCC3)c(=O)[nH]2)CC1	RanGTP-Imp inh 51 | YIC counter inactive
O=C(c1cc2c(=O)n3ccccc3nc2s1)N1CCN(Cc2ccc3c(c2)OCO3)CC1	none
CCOC(=O)N1CCN(c2cc(=O)n(C3CCCCC3)c(=O)[nH]2)CC1	RanGTP-Imp inh 19 | YIC counter inactive
COc1cc2c(cc1OC)CN(C(=O)COc1ccccc1[N+](=O)[O-])CC2	none (no result: Runt-CBFb FRET, Runt-SMMHC FRET, Hck Nef HTS)
Cc1nn(C(=O)c2ccco2)c(C)c1CN1C(=O)c2ccccc2C1=O	RanGTP-Imp inh 20 | YIC counter inactive
CCc1ccc(CNc2ccc3c(c2)ncn3CC)cc1	RanGTP-Imp inh 17 (no result: Runt-CBFb FRET, Runt-SMMHC FRET, Hck Nef HTS) | YIC counter inactive
CCC(C)NC(=O)CC(C)C (stereo unspecified)	none
CN(C)S(=O)(=O)c1ccc(N2CCCC2)c(C(=O)NC(c2ccccc2)c2ccccc2)c1	RanGTP-Imp inh 19 | YIC counter inactive
O=C(Nc1cccc(F)c1)c1ccc(S(=O)(=O)N2CCCCC2)cc1	none (no result: Runt-CBFb FRET, Runt-SMMHC FRET, Hck Nef HTS)
O=C(NNC(=O)c1cccc(-n2cnnn2)c1)c1ccccc1	none
CCCOC(=O)CSC1=C(C#N)C(c2ccccc2OCC)C(C#N)C(=O)N1 (stereo unspecified)	RanGTP-Imp inh 21 | YIC counter inactive
CCC1(C(=O)OC)NC(c2cccc(F)c2)C2C(=O)N(C)C(=O)C21 (stereo unspecified)	RanGTP-Imp inh 20.3 (no result: Runt-CBFb FRET, Runt-SMMHC FRET) | YIC counter inactive
CCN(/N=C/C=C/c1ccccc1)c1cc(=O)n(C)c(=O)[nH]1	RanGTP-Imp inh 27 | YIC counter inactive
COc1ccc(OC)c(C2C(C#N)=C(N)Oc3cc(C)[nH]c(=O)c32)c1 (stereo unspecified)	none
C=CCN1C(=O)/C(=C2/Sc3ccccc3N2CC)SC1=S	RanGTP-Imp inh 16.6 (no result: Runt-CBFb FRET, Runt-SMMHC FRET, Hck Nef HTS) | YIC counter inactive
Cc1ccc(S(=O)(=O)/N=C(\Nc2cc(C)on2)c2ccc(Cl)cc2)cc1	none
COc1ccc(/C=N\NC(=O)c2ccccc2F)cc1COc1ccc(F)cc1F	none (no result: Runt-CBFb FRET, Runt-SMMHC FRET, Hck Nef HTS)
Cn1c(N)c(C(=O)COC(=O)C2(c3ccc(F)cc3)CCCC2)c(=O)n(C)c1=O	RanGTP-Imp inh 21.8 | YIC counter inactive
O=C(N/N=C1\CCS(=O)(=O)c2ccc(F)cc21)c1ccc(O)cc1	none
Cc1cc(OC(C)C(=O)NCc2ccncc2)c2c(C)c(C)c(=O)oc2c1 (stereo unspecified)	none (no result: Runt-CBFb FRET, Runt-SMMHC FRET, Hck Nef HTS)
CCN1C(=O)C2(C(C#N)=C(N)Oc3n[nH]c(C(C)C)c32)c2ccccc21 (stereo unspecified)	RanGTP-Imp inh 26 | YIC counter inactive
Cc1nn(C)c(Oc2ccc(Cl)cc2)c1C(=O)O	RanGTP-Imp inh 23.2 | YIC counter inactive
COC(=O)C(C)Oc1ccc2c(c1)O/C(=C\c1ccco1)C2=O (stereo unspecified)	RanGTP-Imp inh 20.8 (no result: Runt-CBFb FRET, Runt-SMMHC FRET, Hck Nef HTS) | YIC counter 17.4
COc1ccc(-c2coc3c(C)c4oc(=O)c(CC(=O)O)c(C)c4cc23)cc1	none (no result: Runt-CBFb FRET, Runt-SMMHC FRET, Hck Nef HTS)
Cn1nnc(NC(=O)c2cccc([N+](=O)[O-])c2)n1	none
CC1Cc2cc(/C(O)=C3/C(=O)C(=O)N(Cc4ccncc4)C3c3ccc(N(C)C)cc3)ccc2O1 (stereo unspecified)	RanGTP-Imp inh 22.2 (no result: Runt-CBFb FRET, Runt-SMMHC FRET, Hck Nef HTS) | YIC counter inactive
